# Calls of active or inactive are those of the source. The calls are words filed in the database; no cut-off is given here.
# Tests used:
# [1] = Phototoxicity against rat Sarcoma M1 cells implanted in rat assessed as volume of tumor necrotic zones at 2.5 mg/kg, ip administered as single dose on day 11 after inoculation followed by 300 J/cm2 irradiation after 2.5 to 3 hrs measured on day 3 post photodynamic therapy (reference value: 30 +/- 4%); type: functional
# Outline: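 Rat M1 sarcoma was implanted subcutaneously in the left thigh, with randomisation on day 10. A single 2.5 mg/kg ip dose was given on day 11, then 810 nm laser (0.51 W/cm2, 300 J/cm2, 10 min) after 2.5−3 h. Tumours were sectioned on days 1, 3 and 12 after PDT (controls days 12, 14, 23), five animals per point. Parenchyma and necrotic zone volumes were estimated on hematoxylin and eosin staining.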
# Sarcoma M1 = test: Phototoxicity against rat Sarcoma M1 cells implanted in rat assessed as deposition of fragments of proliferated tumor parenchyma at 2.5 mg/kg, ip administered as single dose on day 11 post inoculation followed by 300 J/cm2 irradiation after 2.5 to 3 hrs measured on day 2 post photodynamic therapy; type: functional, organism-based
# [2] = Phototoxicity against mouse S37 cells implanted in F1 mouse assessed as tumor growth inhibition at 2.5 mg/kg, iv preincubated for 15 mins with subsequent 150 J/cm2 irradiation measured on day 8 post irradiation relative to control; type: functional; conditions: S37, light or radiation study, read-out: TGI
# Outline: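 S37 sarcoma mice treated on day 7 of tumor growth with compound iv; tumors 140–160 mm3 beforehand, droperidol 0.25 mg ip as anesthetic. LED irradiation at 800 ± 21 nm, 100 mW/cm2, 150 J/cm2, given 15 or 30 min after dosing. Controls got iv 0.9% NaCl. Volume = d1×d2×d3×0.52; TGI = […]×100%.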
SMILES,Activity [1] [%],Activity (Sarcoma M1),inhibition in vivo at 2.5 mg/kg [2] [%]
CCCO/N=C(\C)c1c(C)c2cc3nc(c4c5[nH]c(cc6nc(cc1[nH]2)[C@@H](C)[C@@H]6CC)c(C)c5C(=O)N(OCCC)C4=O)[C@H](CCC(=O)NCCSSCCNC(=O)CC[C@@H]1c2nc(cc4[nH]c(cc5nc(cc6[nH]c7c2C(=O)N(OCCC)C(=O)c7c6C)[C@H](CC)[C@H]5C)c(/C(C)=N/OCCC)c4C)[C@H]1C)[C@H]3C,77,Active,–
CCCO/N=C(\C)c1c(C)c2cc3nc(c4c5[nH]c(cc6nc(cc1[nH]2)[C@H](C)[C@H]6CC)c(C)c5C(=O)N(OCCC)C4=O)[C@@H](CCC(=O)OC)[C@@H]3C,–,–,100

# — ChEMBL document CHEMBL4024769, “Synthesis and Investigation of Photophysical and Biological Properties of Novel S-Containing Bacteriopurpurinimides” (J Med Chem, 2017)
